Experimental data: ChEMBL document CHEMBL5661964, “Selective in vivo and in vitro effects of a small molecule inhibitor of cyclin-dependent kinase 4” (J Natl Cancer Inst, 2001)
Active and inactive are the calls of the source. No cut-off for these calls is given here.

Tests used:
HCT-116 [1] = test: Antitumor activity against human HCT-116 cells xenografted in nude mouse assessed as decrease tumor growth at 75 mg/kg, iv administered once per week measured after 29 days; assay type: functional, organism-based; conditions: time 29.0 day
Summary of the method: (§1)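 Female BALB/c nu/nu mice (19–21 g) received 0.1 mL of HCT116 suspension (1 × 10^7 viable cells/mL, Hanks' buffer) s.c. At day 20 (tumours ~100 mm3), they were randomised into groups of eight. Dosing was i.v. via lateral tail vein at 10 mL/kg for 29 days. Blinded caliper volumes (L × W² × π/6) were taken every 2–4 days. Comparison to […] vehicle controls used one-way ANOVA/Dunnett; log-volume slopes gave growth rate.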

HCT-116 [2] = test: Antitumor activity against human HCT-116 cells xenografted in nude mouse assessed as decrease tumor volume at 75 mg/kg, iv administered once per week measured after 29 days; assay type: functional, organism-based; conditions: time 29.0 day; summary of the method: as §1

Q: For `O=c1[nH]cc(F)c(=O)[nH]1`, which Activity (HCT-116 [1]) is on record?
A: Active

Q: What about the Activity (HCT-116 [2]) of the same compound?
A: Active
